Source: PubChem (several laboratories)
MIN6 prolif: induces beta-cell replication in MIN6 cells; MIN6 cells proliferation, ATPlite luminescence, 48 h; cells starved in 0.2% serum; 100% = growth in 10% serum; proliferation, % at 10 µM; 330,000 tested, 0.29% active;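 active = compounds whose signal lies at least 3.5 SD above the mean of all wells on their plate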
TAG inh: inhibitors of triacylglycerol accumulation | 230,000 tested, 0.66% active | H9c2 cells, Nile Red lipid (TAG) fluorescence; cells loaded with 200 µM oleic acid | inhibition, % at 12.5 µM | AID 651582;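 active = pattern-corrected inhibition of lipid staining of at least 50% with the nuclear-stain viability signal not falling by more than 50%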
iPSC survival up: increases survival of single human iPS cells; hiPSC single-cell survival, ATPlite luminescence; 100% = ROCK inhibitor wells, 0% = DMSO; survival enhancement, % at 20 µM; 360,000 tested, 0.044% active; AID 602274; in the data active = survival enhancement above about 18%;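 also: cells exposed to compounds for 16 hours before the ATP read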
PG9 binder: small molecules binding HIV-1 gp120 antibody PG9 | 360,000 tested, 0.43% active | TR-FRET gp120-PG9 antibody binding | AID 624416 | inhibition, % at 6.7 µM; in the data active = inhibition above about 8.5%
T cruzi repl: blocks replication of Trypanosoma cruzi; T. cruzi beta-gal in NIH3T3, luminescence, 90 h; inhibition, % (concentration not given with the values); 300,000 tested, 1.4% active;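 active = mean inhibition across valid replicates above about 55%, limit read from the data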;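 also: signal also drops with host cell toxicity which is not excluded here; higher percent means less beta-gal luminescence so fewer parasites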
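Incubation – ≥90 h infection period, 3 h prior cell attachment · System – NIH/3T3 fibroblasts plus reporter T. cruzi · Doses – compound pinned at 50 nL/well, DMSO · Read-out basis – percent inhibition of parasite-derived β-gal signal · Signal – luminescent β-galactosidase signal after 60 min lysis · Also added – 5000 T. cruzi trypomastigotes/well · Medium – Low-serum DMEM with 2% FBS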
NR1D1 modulator: Rev-erb alpha (human) modulation; P20393; Rev-erbα–FITC-DNA binding, fluorescence polarization, 90 min; activity, % at 10 µM; 370,000 tested, 0.79% active;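 active = activity above about 14%, limit read from the data; passing the limit was not always enough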
Target sequence (P20393 whole entry, looked up): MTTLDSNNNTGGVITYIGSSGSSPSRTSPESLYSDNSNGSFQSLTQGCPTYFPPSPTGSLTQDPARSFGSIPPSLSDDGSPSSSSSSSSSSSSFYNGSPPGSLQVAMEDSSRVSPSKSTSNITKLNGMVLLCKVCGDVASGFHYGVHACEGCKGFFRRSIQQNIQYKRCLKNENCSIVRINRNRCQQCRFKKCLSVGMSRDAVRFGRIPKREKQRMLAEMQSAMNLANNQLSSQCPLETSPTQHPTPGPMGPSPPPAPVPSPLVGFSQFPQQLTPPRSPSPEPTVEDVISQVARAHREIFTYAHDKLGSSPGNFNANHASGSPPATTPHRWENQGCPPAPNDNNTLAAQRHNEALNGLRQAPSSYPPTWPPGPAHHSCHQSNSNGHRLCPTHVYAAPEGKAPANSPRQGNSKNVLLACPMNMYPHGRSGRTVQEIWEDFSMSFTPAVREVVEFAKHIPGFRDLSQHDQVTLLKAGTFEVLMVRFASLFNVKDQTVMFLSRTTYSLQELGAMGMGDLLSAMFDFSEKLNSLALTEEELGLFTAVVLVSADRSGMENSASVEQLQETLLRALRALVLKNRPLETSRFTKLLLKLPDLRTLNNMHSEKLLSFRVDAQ
A number is an active result; n = inactive; x = no result shown. A selection: hits, their analogues and other compounds. The true share with any hit is near 2.9%.

SMILES	MIN6 prolif	TAG inh	iPSC survival up	PG9 binder	T cruzi repl	NR1D1 modulator
CCOc1ccc2nc(NC(=O)C3CCCN(S(=O)(=O)c4cccc5nonc45)C3)sc2c1 (centres undefined)	n	x	n	n	57.4	n
CC(C)(C)NC(=O)C(c1ccc(-c2ccccc2)cc1)N(C[C@H]1CC[C@@H]([C@@H]2CC[C@H](CO)O2)O1)C(=O)c1cccc(Cl)c1 (some centres undefined)	x	n	n	n	x	n
Cc1ccc2nc(NCc3ccccc3)[nH]c2c1	x	60	n	n	n	n
COc1ccc(N=C2SC(CC(=O)Nc3ccc(OC)cc3OC)C(=O)N2C)cc1 (centres undefined)	n	x	n	n	n	n
COc1ccc2[nH]c(C(=O)O)c(NS(=O)(=O)c3ccc(OC)c(OC)c3)c2c1	n	n	n	n	n	n
COc1ccccc1N1CCN(Cc2c[nH]c3ccccc23)CC1	n	n	n	n	58	n
Cc1nn(Cc2ccccc2)c(C)c1NC(=O)c1ccc([N+](=O)[O-])cc1[N+](=O)[O-]	n	x	n	n	56	n
C=CCn1c(SCc2c(C)noc2C)nc2sc(C)c(C)c2c1=O	n	x	n	n	n	n
COc1ccnc(NCc2ccc(Cl)cc2)c1C#N	n	x	n	n	n	n
O=C(O)c1ccc(CSc2nnc(COc3ccc(Cl)cc3Cl)o2)cc1	n	n	n	n	n	n
CCc1cc2c(=O)[nH]c(-c3ccccn3)nc2s1	n	x	n	n	60	n
O=C(NN=Cc1cc(Cl)ccc1[N+](=O)[O-])c1cccc2ccccc12	x	n	n	n	x	n
Cc1cc(Cn2ccnc2)c(C)c([N+](=O)[O-])c1Cn1ccnc1	n	x	n	n	60.2	n
CN(C)CCCNc1ncc(C(F)(F)F)cc1Cl	n	x	n	n	63.2	n
COc1ccc(OC)c(NC(=O)c2cccnc2Sc2cc(C)ccc2C)c1	n	n	n	n	n	n
COc1cccc(OCCNC(=O)c2cc([N+](=O)[O-])cc([N+](=O)[O-])c2)c1	n	n	n	n	61	n
Cc1cc(N=Cc2c(O)n(-c3ccc(C)c(C)c3)c(=O)c3ccccc23)no1	x	x	x	n	x	n
CCc1cccc2c1Sc1ccccc1CC2N1CCNCC1 (centres undefined)	n	67	n	n	64	n
COc1ccc(CC(=O)Nc2ncc([N+](=O)[O-])s2)cc1OC	n	n	n	n	63	n
CCN(CC)S(=O)(=O)c1cccc(C(=O)N/N=C(\C)c2ccc(O)cc2O)c1	n	n	n	n	64	n
CCN1CCN(CCNC(=O)c2ccc(/C=C3\Sc4ccccc4N(Cc4ccccc4F)C3=O)cc2)CC1	n	n	n	n	60	n
Cc1cc(NC(=O)CSCC(=O)OC(C)C(=O)c2cc(C)c(C)cc2C)no1 (centres undefined)	n	n	n	n	n	n
COc1cccc(CC2(CO)CCCN(Cc3cc4ccccc4[nH]3)C2)c1 (centres undefined)	n	n	n	n	67	n
O=C(CN(c1ccc(Cl)cc1)S(=O)(=O)c1ccc(Cl)c([N+](=O)[O-])c1)NCCc1ccccc1	n	n	n	n	74	n
Cc1noc(/C=C/c2ccco2)c1S(=O)(=O)N1CCC(C(=O)N2c3ccccc3CC2C)CC1 (centres undefined)	n	n	n	n	58	n
SMILES	MIN6 prolif	TAG inh	iPSC survival up	PG9 binder	T cruzi repl	NR1D1 modulator
Fc1ccc(Sc2ccccc2CNC2=NCCN2)cc1	n	x	n	n	63	n
Clc1cccc(Nc2nc(-c3cccnc3)cs2)c1	n	n	n	n	59	n
COc1cc(NS(=O)(=O)c2ccc(C)cc2)c2ncccc2c1	n	n	n	n	78	n
Cc1cccc(N2CCN(c3cccc(C)c3)C2c2cccnc2)c1	n	n	n	n	66	n
COC(=O)N1C(=O)[C@](CC(C)C)(c2ccccc2)N1C(=O)OC	x	n	n	n	n	n
CC1CCCCC1NC(=O)NC(=O)COC(=O)c1nccnc1N (centres undefined)	n	n	n	n	x	n
CCOC(=O)C1=NOC2(C1)C(=O)Nc1c(Cl)cccc12 (centres undefined)	x	x	n	n	x	n
CC(NCc1ccncc1)C12CC3CC(CC(C3)C1)C2 (centres undefined)	n	n	n	n	62.6	n
CC(Oc1ccc2c(=O)c(-c3ccc(Cl)cc3)c(C(F)(F)F)oc2c1)C(=O)O (centres undefined)	n	n	n	n	n	n
c1ccc(-c2nc(NCc3cccnc3)c3oc4ccccc4c3n2)cc1	n	n	n	n	56	n
Cc1cc(C)n(CC(C)Nc2nc3nonc3nc2N2CCCCC2)n1 (centres undefined)	n	n	n	n	n	n
COc1ccc(-n2c(-c3ccc(Cl)cc3)c[n+]3c2CCc2ccccc2-3)cc1	n	n	n	n	74	n
CN(CC(=O)Nc1cccc(Cl)c1)S(=O)(=O)c1ccc2c(c1)n(C)c(=O)c(=O)n2C	n	x	n	n	n	n
OC(c1cc(-c2ccc(C(F)(F)F)cc2)nc(C(F)(F)F)c1)C1CCCCN1 (centres undefined)	n	x	n	n	56	n
CCO[C@H]1OC(C(=O)NCc2nc3ccccc3[nH]2)=C[C@@H](c2cn(C(C)=O)c3ccccc23)[C@@H]1CCCO	n	x	n	n	n	n
COc1ccc(-c2cnc3cccnn23)cn1	x	n	n	n	x	n
O=C(COC(=O)c1c(F)cccc1F)NCCNC(=O)COC(=O)c1c(F)cccc1F	n	x	n	n	n	n
COCCCNC(=O)c1ccc(Cn2c(=O)c3ccccc3n(Cc3ccc(C)cc3)c2=O)cc1	n	n	n	n	n	n
Cc1ccccc1-c1nc(CSc2nc3c(c(=O)[nH]2)CCC3)c(C)o1	n	n	n	n	n	n
C=CCNc1nc(C(=O)OCC(=O)c2ccc(C)c([N+](=O)[O-])c2)cs1	n	n	n	n	n	n
CCOc1ccc2cc(C3CC(c4ccco4)=NN3S(C)(=O)=O)c(Cl)nc2c1 (centres undefined)	n	n	n	n	n	n
COc1ccc(/C=N/OCC(=O)NC(c2ccccc2)c2ccccc2)cc1OC	n	n	n	n	57	n
CCSc1nc2sc3c(c2c(=O)n1C1CCCCC1)CCN(C)C3	x	n	n	n	x	n
Cc1ccc(C(=O)OCC(=O)c2c[nH]c3ccccc23)cc1	n	n	n	n	n	n
CC(C)n1c(=S)[nH]c2scc(-c3cccs3)c2c1=O	n	n	n	n	n	n
